Assay results of several laboratories.
Protocols differ between the studies behind these lines. pIC50: −log10 of the molar value.
LDHA: L-lactate dehydrogenase A chain (LDHA, Homo sapiens, UniProt P00338)
PRMT3: Protein arginine N-methyltransferase 3 (PRMT3, Homo sapiens, UniProt O60678)
PTPN1: Tyrosine-protein phosphatase non-receptor type 1 (PTPN1, Homo sapiens, UniProt P18031)
TDP1: Tyrosyl-DNA phosphodiesterase 1 (TDP1, Homo sapiens, UniProt Q9NUW8)

The pIC50 of CC[C@@H](C)[C@@H](NC(=O)[C@@H](CCC(N)=O)NC(=O)[C@H](NC(C)=O)C(C)C)C(=O)N[C@@H](C(=O)N[C@H](Cc1ccc(O)cc1)C(=O)N[C@H](CCCCN)C(N)=O)C(C)C is reported as roughly 4.12 (Insulin (INS, Homo sapiens, UniProt P01308); enzyme activity, inhibitor; pH 7.4).
C[C@@H]1O[C@@H](O[C@@H]2[C@@H](O)[C@H](OCCc3ccc(O)c(O)c3)O[C@H](CO)[C@H]2OC(=O)/C=C/c2ccc(O)c(O)c2)[C@H](O)[C@H](O)[C@H]1O gave a pIC50 of less than 3.30 (LDHA; enzyme activity, inhibitor; pH 7.4).
CCOCc1nc(O)c(-c2nnc(Cc3ccc(Cl)cn3)o2)c(O)c1-c1c(OC)cccc1OC has a pIC50 of less than 4.52 (Histamine H2 receptor (HRH2, Homo sapiens, UniProt P25021); ligand displacement, radioligand).
CN1CCN(CCCN2c3ccccc3Sc3ccc(Cl)cc32)CC1 has a pIC50 of less than 4.00 (Glutathione reductase, mitochondrial (GSR, Homo sapiens, UniProt P00390); enzyme activity, inhibitor, absorbance).
CCS(=O)(=O)N1CC(CC#N)(n2cc(-c3ncnc4[nH]ccc34)cn2)C1 has a pIC50 of 4.30 (Broad substrate specificity ATP-binding cassette transporter ABCG2 (ABCG2, Homo sapiens, UniProt Q9UNQ0); transporter uptake, inhibitor, radiometric; Sf9; 0.75 min, cell membranes).
OC[C@H]1O[C@@H](n2cnc3c(NCCCc4ccccc4)ncnc32)[C@H](O)[C@@H]1O gave a pIC50 of less than 4.00 (PRMT3; enzyme activity, inhibitor, fluorescence).
O=C(CC(=O)c1cccc(N(Cc2ccccc2)Cc2ccccc2)c1)C(=O)N1CCN(C(=O)C(=O)CC(=O)c2cccc(N(Cc3ccccc3)Cc3ccccc3)c2)CC1 has a pIC50 of 5.55 (PTPN1; enzyme activity, inhibitor, absorbance; pH 7).
The pIC50 of O=C1C[C@@H](c2cc(O)cc(O)c2)Oc2cc(O)ccc21 is reported as 4.87 (Amine oxidase [flavin-containing] A (MAOA, Homo sapiens, UniProt P21397); enzyme activity, inhibitor).
Cc1ccc(NC(=O)c2ccc(C)c(C(F)(F)F)c2)cc1C#Cc1nn(C2CCC(O)CC2)c2ncnc(N)c12 (stereo not shown) gave a pIC50 of less than 5.00 (High affinity nerve growth factor receptor (NTRK1, Homo sapiens, UniProt P04629); enzyme activity, inhibitor, radiometric).
For O=C(O)c1ccc(CN2C(=O)c3cccc(NC(=O)c4ccc(Cl)s4)c3C2=O)cc1, the pIC50 was 6.51 (LDHA; enzyme activity, inhibitor).
N#Cc1ccc(COc2cccc(C3CCN(Cc4nc5ccc(C(=O)O)cc5n4C[C@@H]4CCO4)CC3)n2)c(F)c1 gave a pIC50 of 5.44 (Glucagon-like peptide 2 receptor (GLP2R, Homo sapiens, UniProt O95838); cAMP, antagonist).
COc1cc2c(OC)nc3c4cc5c(cc4cc(OCCCN4CCC(N6CCCCC6)CC4)c3c2cc1OC)OCO5 has a pIC50 of 5.19 (TDP1; enzyme activity, inhibitor, fluorescence).
For Nc1ncnc2c1ncn2[C@@H]1O[C@H](COP(=O)(O)OP(=O)(O)O)[C@@H](O)[C@H]1O, the pIC50 was 6.72 (Nucleotide-binding oligomerization domain-containing protein 1 (NOD1, Homo sapiens, UniProt Q9Y239); ligand displacement, FP).
Nc1ncnc2c1ncn2[C@@H]1O[C@H](CSCCNC(=O)NCCCc2ccccc2)[C@@H](O)[C@H]1O gave a pIC50 of less than 4.00 (PRMT3; enzyme activity, inhibitor, fluorescence).
For CNC(=O)c1cc2c(Oc3ccc(NC(=O)C4(C(=O)Nc5ccc(F)cc5)CC4)cc3)ccnc2cc1OC, the pIC50 was 7.77 (Receptor-interacting serine/threonine-protein kinase 2 (RIPK2, Homo sapiens, UniProt O43353); enzyme activity, inhibitor, radiometric).
The pIC50 of CC1=C[C@@]2(C[C@H](C)[C@H]3CC=C(C)[C@@H](O[C@@H]4O[C@H](CO)[C@@H](O)[C@H](O)[C@H]4O)[C@@H]3O2)OC1=O is reported as 4.04 (PTPN1; enzyme activity, inhibitor).
COc1cc2c(OC)nc3c4cc5c(cc4cc(OCCCN4CCCC4)c3c2cc1OC)OCO5 gave a pIC50 of 5.32 (TDP1; enzyme activity, inhibitor, fluorescence).
For CCCCN1/C(=C/C=C/c2sc3ccc(Br)cc3[n+]2CCCC)Sc2ccc(Br)cc21, the pIC50 was 5.50 (PRMT3; enzyme activity, inhibitor, radiometric).
With CCNC(=O)NCCSC[C@H]1O[C@@H](n2cnc3c(N)ncnc32)[C@H](O)[C@@H]1O the pIC50 was less than 4.00 (PRMT3; enzyme activity, inhibitor, fluorescence).
